Source: PubChem (Broad Institute)
In the library only some 2.3% were active in any assay of this set; here they are far more common.
C2C12 statin = suppression of simvastatin myotoxicity; C2C12 myotubes + simvastatin, ATP luminescence, 48 h; scaled: DMSO 0, geranylgeraniol control 100; rescue of ATP level, % at 7.49 µM; actives 0.78% (n = 330,000); AID 602340;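 active means mean ATP rescue above about 67%, or every replicate alone reaching that limit, limit read from the data, passing the limit was not always enough; inconclusive means no clear call, values can overlap the other calls; inactive means mean under the limit and some replicate under it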;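 further: myotubes were challenged with 10 µM simvastatin during compound exposure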
CFTR F508del cor = CFTR F508del correction in bronchial cells; activity (quench increase), % at 7.58 µM; actives 0.36% (n = 350,000); CFBE cells, YFP halide quenching; stimulated with forskolin plus potentiator P3; % fluorescence drop versus neutral controls; AID 720511;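 active means mean added fluorescence quench of at least 8% versus neutral control, with both replicates also reaching 8%; inconclusive means only one of the mean or replicate conditions met; inactive means mean below 8% and not both replicates reaching 8%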;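 further: cells transiently co-express mutant CFTR-F508del with the halide-sensitive YFP; corrector assay measuring rescue of mutant channel to the surface after 24 h compound exposure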
DENV2 CPE = protects cells from dengue virus 2 cytopathic effect; DENV2-infected cells, cytopathic effect rescue, plate reader; CPE inhibition, % at 9.99 µM; actives 1.7% (n = 350,000); AID 651640; in the data active means CPE inhibition above about 20%, passing the limit was not always enough; inconclusive means no clear call, values can overlap the other calls; tested in BHK-21 cells
ERp5 inh = ERp5 (human) disulfide isomerase inhibition. ERp5 insulin aggregation, absorbance 650 nm, 90 min. actives 0.05% (n = 350,000). Q15084. inhibition, % at 9.99 µM. AID 651711;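 active means mean replicate inhibition above about 25%, with every replicate also reaching it, limit read from the data, passing the limit was not always enough; inconclusive means only one of those two criteria met; inactive means neither criterion met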
Target sequence (Q15084 whole entry, looked up): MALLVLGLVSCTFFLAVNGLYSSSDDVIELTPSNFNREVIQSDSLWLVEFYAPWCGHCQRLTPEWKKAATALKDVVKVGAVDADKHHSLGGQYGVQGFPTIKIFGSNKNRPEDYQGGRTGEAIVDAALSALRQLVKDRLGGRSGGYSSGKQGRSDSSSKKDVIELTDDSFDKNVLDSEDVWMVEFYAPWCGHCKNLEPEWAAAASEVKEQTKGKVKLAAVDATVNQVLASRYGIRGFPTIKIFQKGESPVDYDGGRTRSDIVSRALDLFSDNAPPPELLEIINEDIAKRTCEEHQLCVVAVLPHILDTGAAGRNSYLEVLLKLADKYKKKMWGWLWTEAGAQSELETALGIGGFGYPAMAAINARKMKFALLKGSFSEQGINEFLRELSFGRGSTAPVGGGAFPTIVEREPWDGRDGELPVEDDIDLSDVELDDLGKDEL
PDI turbidity = inhibitors of human protein disulfide isomerase. P07237. PDI insulin aggregation turbidity, A650, 90 min. inhibition, % at 10 µM. actives 0.052% (n = 350,000). AID 588391;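 active means mean inhibition across replicates of 30% or more, whatever share of single replicates reach that level; inconclusive means mean inhibition below 30% while every single replicate reaches 30%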
Cneo AK release = Cryptococcus neoformans lysis via adenylate kinase release | C. neoformans lysis, adenylate kinase release luminescence, 4 h; normalised: neutral wells 0, clomiphene wells 100 | lysis activity, % at 15 µM | actives 0.2% (n = 360,000);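 active means mean lysis activity across replicates of at least 80%, whatever share of replicates individually reach that level; inactive means mean lysis activity below 80%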
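Material – log-phase Cryptococcus neoformans yeast cells · Input – 5 × 10^6 yeast cells/mL · Medium – fresh YPD growth medium · Doses – single compound concentration per well · Timing – static 4 h at 37 °C with compound, 1 h detection · Detection – adenylate kinase release luminescence · Read-out – signal increase indicating cell lysis · Control set – Clomiphene as positive lysis control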
A number is an active result; ! = repeats disagree.

What do the screens show for `CCOc1ccc(-c2nc(CSCC(=O)NCCCN3CCCC3=O)c(C)o2)cc1`?
C2C12 statin: inactive; CFTR F508del cor: inactive; DENV2 CPE: inactive; ERp5 inh: inactive; PDI turbidity: inactive; Cneo AK release: inactive

What do the screens show for `O=C(CSc1nc2c(c(=O)n1-c1ccccc1)SCC2)N1CCOCC1`?
C2C12 statin: inactive; CFTR F508del cor: inactive; DENV2 CPE: inactive; ERp5 inh: inactive; Cneo AK release: inactive

What do the screens show for `C[C@H](CO)N1C[C@H](C)[C@H](CN(C)C(=O)NC2CCCCC2)Oc2ncc(-c3cc4ccccc4o3)cc2C1=O`?
C2C12 statin: inactive; CFTR F508del cor: 8.7; DENV2 CPE: inactive; ERp5 inh: inactive; Cneo AK release: inactive

How did CC(C)C[C@H]1CN=C(Nc2ccccc2)N1CCCCc1ccccc1 do in these assays?
C2C12 statin: 104.6; CFTR F508del cor: inactive; DENV2 CPE: inactive; ERp5 inh: inactive; PDI turbidity: inactive; Cneo AK release: inactive

How did CNC(=O)C[C@@H]1CC[C@@H]2[C@@H](COc3ccc(NC(=O)c4ccc(F)c(F)c4)cc3C(=O)N2C)O1 do in these assays?
C2C12 statin: inactive; CFTR F508del cor: inactive; DENV2 CPE: inactive; ERp5 inh: inactive; Cneo AK release: inactive

How did C[C@H](CO)N1C[C@H](C)[C@@H](CN(C)Cc2ccc(Oc3ccccc3)cc2)Oc2ccc(NC(=O)Nc3ccccc3)cc2CC1=O do in these assays?
C2C12 statin: 79; CFTR F508del cor: inactive; DENV2 CPE: inactive; ERp5 inh: inactive; Cneo AK release: inactive

How did C[C@H]1CN([C@@H](C)CO)C(=O)c2cc(-c3ccc(F)cc3)cnc2O[C@H]1CN(C)C(=O)NC1CCCC1 do in these assays?
C2C12 statin: inactive; CFTR F508del cor: inactive; DENV2 CPE: inactive; ERp5 inh: inactive; Cneo AK release: inactive

How did C[C@H]1CCCCO[C@@H](CN(C)C)[C@@H](C)CN([C@@H](C)CO)C(=O)c2cc(NC(=O)C3CCCCC3)ccc2O1 do in these assays?
C2C12 statin: inactive; CFTR F508del cor: inactive; DENV2 CPE: inactive; ERp5 inh: inactive; Cneo AK release: inactive

What do the screens show for `CC1=CC(C)(C)N=C(NC#N)N1`?
C2C12 statin: 104; PDI turbidity: inactive; Cneo AK release: inactive

Results for C[C@H](CO)N1C[C@H](C)[C@@H](CN(C)C(=O)NC2CCCCC2)Oc2ccc(NC(=O)C3CC3)cc2C1=O ?
C2C12 statin: inactive; CFTR F508del cor: inactive; DENV2 CPE: 56!; ERp5 inh: inactive; PDI turbidity: inactive; Cneo AK release: inactive

How did CCNC(=O)C[C@H]1CC[C@H](NC(=O)NC2CCCCC2)[C@@H](CO)O1 do in these assays?
C2C12 statin: inactive; CFTR F508del cor: inactive; ERp5 inh: inactive; Cneo AK release: 107.4

Results for COc1ccc(NC(=O)N(C)C[C@@H]2Oc3ncc(C#CC(C)C)cc3C(=O)N([C@@H](C)CO)C[C@@H]2C)cc1 ?
C2C12 statin: inactive; CFTR F508del cor: inactive; DENV2 CPE: 53; ERp5 inh: inactive; Cneo AK release: inactive

Results for Cc1ccc(S(=O)(=O)Nc2ccc3c(c2)C(=O)N([C@H](C)CO)C[C@@H](C)[C@H](CN(C)C(=O)Nc2ccc4c(c2)OCO4)OCCCC[C@H](C)O3)cc1 ?
CFTR F508del cor: inactive; DENV2 CPE: inactive; ERp5 inh: inactive

Results for N#C[C@H]1N[C@H](CO)[C@@H]1c1ccc(/C=C/c2ccccc2)cc1 ?
C2C12 statin: inactive; CFTR F508del cor: inactive; DENV2 CPE: inactive; ERp5 inh: inactive; Cneo AK release: inactive

Results for COC(=O)c1cn(CCNC(=O)Nc2ccccc2)nn1 ?
CFTR F508del cor: inactive; DENV2 CPE: inactive; ERp5 inh: inactive; Cneo AK release: inactive

How did C[C@H](CO)N1C[C@H](C)[C@@H](CN(C)Cc2ccc(Oc3ccccc3)cc2)Oc2cc(Br)ccc2S1(=O)=O do in these assays?
C2C12 statin: inactive; CFTR F508del cor: inactive; DENV2 CPE: 25!; ERp5 inh: inactive; PDI turbidity: inactive; Cneo AK release: inactive

How did C[C@@H]1CN([C@H](C)CO)C(=O)c2cc(NS(=O)(=O)c3ccc(Cl)cc3)ccc2O[C@@H]1CN(C)Cc1ccccc1 do in these assays?
C2C12 statin: inactive; CFTR F508del cor: inactive; DENV2 CPE: 42; ERp5 inh: inactive; Cneo AK release: inactive

What do the screens show for `C[C@@H]1CN([C@@H](C)CO)C(=O)Cc2cc(NC(=O)Nc3ccccc3)ccc2O[C@@H]1CN(C)C(=O)Nc1ccc(F)cc1`?
C2C12 statin: inactive; CFTR F508del cor: inactive; DENV2 CPE: 40; ERp5 inh: inactive; Cneo AK release: inactive

What do the screens show for `Cc1ccc(S(=O)(=O)Nc2ccc3c(c2)C(=O)N([C@@H](C)CO)C[C@@H](C)[C@H](CN(C)C(=O)Nc2ccccc2)OCCCC[C@@H](C)O3)cc1`?
CFTR F508del cor: inactive; DENV2 CPE: inactive; ERp5 inh: inactive; Cneo AK release: inactive

What do the screens show for `O=S1(=O)CCN2C(c3ccco3)=CSC2=N1`?
C2C12 statin: 104.0; PDI turbidity: inactive; Cneo AK release: inactive

What do the screens show for `C[C@@H]1CN([C@@H](C)CO)C(=O)c2cc(NS(=O)(=O)c3cccs3)ccc2O[C@@H](C)CCCCO[C@@H]1CN(C)S(=O)(=O)c1ccccc1`?
CFTR F508del cor: inactive; DENV2 CPE: inactive; ERp5 inh: inactive; Cneo AK release: inactive

Results for CC(C)=CCOc1c2ccoc2cc2oc(=O)ccc12 ?
C2C12 statin: inactive; CFTR F508del cor: inactive; DENV2 CPE: 125; ERp5 inh: inactive; Cneo AK release: inactive

Results for C[C@@H]1CCCCO[C@@H](CN(C)S(=O)(=O)c2ccc(Cl)cc2)[C@H](C)CN([C@@H](C)CO)C(=O)c2cc(NC(=O)Nc3ccc4c(c3)OCO4)ccc2O1 ?
CFTR F508del cor: inactive; DENV2 CPE: inactive; ERp5 inh: inactive; Cneo AK release: inactive

Results for C[C@H](CO)N1C[C@H](C)[C@@H](CN(C)C(=O)Nc2cccc(F)c2)Oc2ncc(C#CCN(C)C)cc2C1=O ?
C2C12 statin: inactive; CFTR F508del cor: inactive; DENV2 CPE: inactive; ERp5 inh: inactive; Cneo AK release: inactive

How did CO[C@@H](CN(C)C(=O)c1ccc2c(c1)OCO2)[C@H](C)CN([C@@H](C)CO)S(=O)(=O)c1ccc(F)cc1 do in these assays?
C2C12 statin: inactive; CFTR F508del cor: inactive; DENV2 CPE: inactive; ERp5 inh: inactive; Cneo AK release: inactive

How did CC(=O)N(C)C[C@H]1Oc2ncc(C#CC(C)(C)O)cc2C(=O)N([C@@H](C)CO)C[C@@H]1C do in these assays?
C2C12 statin: inactive; CFTR F508del cor: inactive; DENV2 CPE: 30.1; ERp5 inh: inactive; Cneo AK release: inactive

How did Cc1cc(C(=O)CN2C(=O)C(=O)N(Cc3ccccc3)C2=O)c(C)n1Cc1ccccc1 do in these assays?
C2C12 statin: inactive; CFTR F508del cor: 9.4; DENV2 CPE: inactive; ERp5 inh: inactive; PDI turbidity: inactive; Cneo AK release: inactive

Results for COC(=O)c1ccc2nc(-c3ccc(C#N)cc3)c(Cc3cccc(F)c3)n2c1 ?
C2C12 statin: inactive; CFTR F508del cor: inactive; DENV2 CPE: 40.9; ERp5 inh: inactive; Cneo AK release: inactive

Results for C[C@@H]1CCCCO[C@@H](CN(C)Cc2ccccc2)[C@@H](C)CN([C@@H](C)CO)C(=O)c2cc(NC(=O)C3CCCCC3)ccc2O1 ?
CFTR F508del cor: inactive; DENV2 CPE: 27; ERp5 inh: inactive; Cneo AK release: inactive
